According to ChEMBL document CHEMBL1150309, “Design, synthesis, and biological evaluation of thiophene analogues of chalcones” (Bioorg Med Chem, 2008):
pIC50: −log10 of the molar value.

Assays:
[1] = test system: L1210; test: Antiproliferative activity against mouse L1210 cells after 2 days; type: functional, cell-based; conditions: L1210, 48 h
How it was run: (§1)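 Cells suspended at 300,000–500,000 cells/mL of culture medium and mixed 1:1 with dilutions of compound. Incubated 2 days at 37 °C, then cell number counted with a Coulter counter. IC50 is the concentration giving 50% inhibition of proliferation. Values are means from dose–response curves of at least three independent experiments.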

[2] = test system: FM3A; test: Antiproliferative activity against mouse FM3A cells after 2 days; type: functional, cell-based; conditions: 48 h; how it was run: as §1
[3] = test system: MOLT-4; test: Antiproliferative activity against human MOLT4 cells after 2 days; type: functional, cell-based; conditions: MOLT-4, 48 h; how it was run: as §1
[4] = test system: CCRF-CEM; test: Antiproliferative activity against human CEM cells after 2 days; type: functional, cell-based; conditions: 48 h; how it was run: as §1
[5] = test system: HeLa; test: Antiproliferative activity against human HeLa cells after 2 days; type: functional, cell-based; conditions: 48 h; how it was run: as §1
[6] = Inhibition of bovine brain tubulin polymerization for 20 mins; design: species or system Bos taurus
How it was run: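 Bovine brain tubulin (10 µM) preincubated with varying compound concentrations in glutamate buffer at 30 °C, then cooled to 0 °C. GTP added and mixtures warmed to 30 °C in cuvettes while assembly was followed by turbidity. IC50 is the concentration that halves the extent of assembly after 20 min.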

[7] = organism: Bos taurus; test: Displacement of [3H]colchicine from bovine brain tubulin at 1 uM
How it was run: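 Bovine brain tubulin (1 µM) incubated with compound at 1 µM and [³H]colchicine at 5 µM. Result is reported as percent inhibition of colchicine binding.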

[8] = test system: K562; test: Cell cycle arrest in human K562 cells assessed as accumulation at G2/M phase at 1.3 uM after 24 hrs by flow cytometry; type: functional
[9] = test system: K562; test: Cell cycle arrest in human K562 cells assessed as accumulation at G0/G1phase at 1.3 uM after 24 hrs by flow cytometry; type: functional
[10] = test system: K562; test: Cell cycle arrest in human K562 cells assessed as accumulation at S phase at 1.3 uM after 24 hrs by flow cytometry; type: functional
[11] = test system: K562; test: Cell cycle arrest in human K562 cells assessed as accumulation at G2/M phase at 1.7 uM after 24 hrs by flow cytometry; type: functional
[12] = test system: K562; test: Cell cycle arrest in human K562 cells assessed as accumulation at G0/G1 phase at 1.7 uM after 24 hrs by flow cytometry; type: functional
[13] = test system: K562; test: Cell cycle arrest in human K562 cells assessed as accumulation at S phase at 1.7 uM after 24 hrs by flow cytometry; type: functional
[14] = test system: K562; test: Cell cycle arrest in human K562 cells assessed as accumulation at G2/M phase at 2.2 uM after 24 hrs by flow cytometry; type: functional
[15] = test system: K562; test: Cell cycle arrest in human K562 cells assessed as accumulation at G0/G1 phase at 2.2 uM after 24 hrs by flow cytometry; type: functional
[16] = test system: K562; test: Cell cycle arrest in human K562 cells assessed as accumulation at S phase at 2.2 uM after 24 hrs by flow cytometry; type: functional
[17] = test system: K562; test: Cell cycle arrest in human K562 cells assessed as accumulation at G2/M phase at 1.0 uM after 24 hrs by flow cytometry; type: functional
[18] = test system: K562; test: Cell cycle arrest in human K562 cells assessed as accumulation at G0/G1 phase at 1.0 uM after 24 hrs by flow cytometry; type: functional
[19] = test system: K562; test: Cell cycle arrest in human K562 cells assessed as accumulation at S phase at 1.0 uM after 24 hrs by flow cytometry; type: functional
[20] = test system: K562; test: Cell cycle arrest in human K562 cells assessed as accumulation at G2/M phase at 2.1 uM after 24 hrs by flow cytometry; type: functional
[21] = test system: K562; test: Cell cycle arrest in human K562 cells assessed as accumulation at G0/G1 phase at 2.1uM after 24 hrs by flow cytometry; type: functional
[22] = test system: K562; test: Cell cycle arrest in human K562 cells assessed as accumulation at S phase at 2.1uM after 24 hrs by flow cytometry; type: functional
[23] = test system: K562; test: Cell cycle arrest in human K562 cells assessed as accumulation at G2/M phase at 4.0 uM after 24 hrs by flow cytometry; type: functional
[24] = test system: K562; test: Cell cycle arrest in human K562 cells assessed as accumulation at S phase at 4.0 uM after 24 hrs by flow cytometry; type: functional
[25] = test system: K562; test: Cell cycle arrest in human K562 cells assessed as accumulation at G0/G1 phase at 4.0 uM after 24 hrs by flow cytometry; type: functional
[26] = test system: K562; test: Cell cycle arrest in human K562 cells assessed as accumulation at G2/M phase at 1.4 uM after 24 hrs by flow cytometry; type: functional
[27] = test system: K562; test: Cell cycle arrest in human K562 cells assessed as accumulation at G0/G1 phase at 1.4 uM after 24 hrs by flow cytometry; type: functional
[28] = test system: K562; test: Cell cycle arrest in human K562 cells assessed as accumulation at S phase at 1.4 uM after 24 hrs by flow cytometry; type: functional
[29] = test system: K562; test: Cell cycle arrest in human K562 cells assessed as accumulation at G2/M phase at 1.5 uM after 24 hrs by flow cytometry; type: functional
[30] = test system: K562; test: Cell cycle arrest in human K562 cells assessed as accumulation at G0/G1 phase at 1.5 uM after 24 hrs by flow cytometry; type: functional
[31] = test system: K562; test: Cell cycle arrest in human K562 cells assessed as accumulation at S phase at 1.5 uM after 24 hrs by flow cytometry; type: functional

pIC50 [1] | pIC50 [3] | pIC50 [4] | pIC50 [5] | pIC50 [6] | inhibition [7] | SMILES | pIC50 [2] | other results
5.62 | 5.92 | 5.68 | 5.77 |  |  | COc1cc(C(=O)c2ccc(-c3cccc(F)c3)s2)cc(OC)c1OC | 5.25 | 
5.89 | 6.43 | 5.89 | 5.96 |  |  | COc1cc(C(=O)c2ccc(-c3ccsc3)s2)cc(OC)c1OC | 5.74 | 
5.66 | 5.89 | 5.64 | 5.82 |  |  | COc1cc(C(=O)c2ccc(-c3ccc(Cl)cc3)s2)cc(OC)c1OC | 5.34 | 
5.55 | 5.85 | 5.82 | 5.89 |  |  | COc1ccc(/C=C/C(=O)c2cc(OC)c(OC)c(OC)c2)cc1 | 5.08 | 
6.25 | 6.40 | 6.32 | 6.51 | 5.82 | 74% | COc1cc(C(=O)c2ccc(-c3ccccc3)s2)cc(OC)c1OC | 6.34 | Activity [8]: 18%; Activity [9]: 34%; Activity [10]: 48%
6.28 | 6.52 | 6.37 | 6.33 | 6.10 | 82% | COc1cc(C(=O)c2ccc(-c3cccs3)s2)cc(OC)c1OC | 6.34 | Activity [11]: 75%; Activity [12]: 8%; Activity [13]: 17%
6.23 | 6.40 | 6.25 | 6.52 | 5.96 | 66% | COc1cc(C(=O)c2ccc(-c3ccc(F)cc3)s2)cc(OC)c1OC | 5.96 | Activity [14]: 21%; Activity [15]: 48%; Activity [16]: 31%
5.60 | 5.74 | 5.70 | 5.85 |  |  | COc1cccc(-c2ccc(C(=O)c3cc(OC)c(OC)c(OC)c3)s2)c1 | 5.62 | 
6.28 | 6.48 | 6.32 | 5.85 | 5.70 | 66% | COc1cc(C(=O)c2ccc(-c3ccccc3F)s2)cc(OC)c1OC | 6.06 | Activity [17]: 81%; Activity [18]: 8%; Activity [19]: 11%
6.28 | 6.42 | 6.27 | 6.30 | 5.52 | 28% | COc1ccc(-c2ccc(C(=O)c3cc(OC)c(OC)c(OC)c3)s2)cc1OC | 6.02 | Activity [20]: 57%; Activity [21]: 16%; Activity [22]: 27%
5.66 | 6.22 | 5.92 | 5.80 | 5.77 | 49% | COc1cc(C(=O)c2ccc(-c3ccccc3C)s2)cc(OC)c1OC | 5.68 | Activity [23]: 85%; Activity [24]: 23%; Activity [25]: 15%
6.31 | 6.42 | 6.44 | 6.39 | 6.10 | 74% | COc1cc(C(=O)c2ccc(-c3ccc(C)cc3)s2)cc(OC)c1OC | 6.33 | Activity [26]: 85%; Activity [27]: 8%; Activity [28]: 7%
5.37 | 5.51 | 5.66 | 5.43 |  |  | COc1cccc(/C=C/C(=O)c2cc(OC)c(OC)c(OC)c2)c1 | 4.96 | 
< 5.00 | < 5.00 | < 5.00 | < 5.00 |  |  | COc1cc(C(=O)/C=C/c2ccccc2)cc(OC)c1OC | < 5.00 | 
5.09 | 5.51 | 5.72 | 5.70 |  |  | COc1ccc(/C=C/C(=O)c2cc(OC)c(OC)c(OC)c2)cc1OC | 5.00 | 
< 5.00 | < 5.00 | < 5.00 | < 5.00 |  |  | COc1cc(C(=O)/C=C/c2ccc(F)cc2)cc(OC)c1OC | < 5.00 | 
5.68 | 5.72 | 5.74 | 5.85 |  |  | COc1ccccc1/C=C/C(=O)c1cc(OC)c(OC)c(OC)c1 | 5.10 | 
< 5.00 | < 5.00 | < 5.00 | < 5.00 |  |  | COc1cc(C(=O)/C=C/c2ccc(Cl)cc2)cc(OC)c1OC | < 5.00 | 
5.64 | 6.34 | 5.66 | 6.00 |  |  | COc1ccc(-c2ccc(C(=O)c3cc(OC)c(OC)c(OC)c3)s2)cc1 | 5.62 | 
< 5.00 | < 5.00 | < 5.00 | < 5.00 |  |  | COc1cc(C(=O)c2ccc(-c3ccc([N+](=O)[O-])cc3)s2)cc(OC)c1OC | < 5.00 | 
5.68 | 5.77 | 5.74 | 5.85 |  |  | COc1cc(C(=O)c2ccc(-c3cccc([N+](=O)[O-])c3)s2)cc(OC)c1OC | 5.62 | 
6.29 | 6.74 | 6.43 | 6.80 | 5.89 | 74% | COc1ccccc1-c1ccc(C(=O)c2cc(OC)c(OC)c(OC)c2)s1 | 6.36 | Activity [29]: 62%; Activity [30]: 12%; Activity [31]: 31%
6.12 | 6.00 | 6.31 | 5.80 |  |  | COc1cc(C(=O)c2ccc(-c3ccccc3Cl)s2)cc(OC)c1OC | 5.77 | 

SMILES | pIC50 [1] | pIC50 [3] | pIC50 [4] | pIC50 [5] | pIC50 [6] | inhibition [7] | pIC50 [2] | other results
COc1ccc(/C=C\c2cc(OC)c(OC)c(OC)c2)cc1O [COMBRETASTATIN A4] |  |  |  |  | 5.85 |  |  | 
